Experimental findings from the M2OR odorant receptor database are described below.

Details in all cases: stereoisomer not certain
Assay [1] deals with T1, UniProt Q8VGX8.
T1 sequence (whole entry): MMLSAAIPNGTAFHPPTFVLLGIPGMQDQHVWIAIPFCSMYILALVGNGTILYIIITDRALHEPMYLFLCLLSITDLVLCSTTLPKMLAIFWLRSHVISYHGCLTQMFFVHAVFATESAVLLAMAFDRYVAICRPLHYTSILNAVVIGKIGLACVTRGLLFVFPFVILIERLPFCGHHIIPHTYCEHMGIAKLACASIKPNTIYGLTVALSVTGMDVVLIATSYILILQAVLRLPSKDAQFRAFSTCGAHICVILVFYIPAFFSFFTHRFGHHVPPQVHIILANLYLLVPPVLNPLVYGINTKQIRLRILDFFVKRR
The gist of the method: (§1)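 Transient luciferase assays in mammalian cell lines were common, though methods varied by source. The values come from published papers and their supplementary material, with extra details from the original authors when needed. Responsive refers to a measured signal the original authors judged statistically different from baseline, and non-responsive (inactive) to the remainder.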

In assay [2] the target is T2, UniProt Q8VGY6.
T2 sequence (whole entry): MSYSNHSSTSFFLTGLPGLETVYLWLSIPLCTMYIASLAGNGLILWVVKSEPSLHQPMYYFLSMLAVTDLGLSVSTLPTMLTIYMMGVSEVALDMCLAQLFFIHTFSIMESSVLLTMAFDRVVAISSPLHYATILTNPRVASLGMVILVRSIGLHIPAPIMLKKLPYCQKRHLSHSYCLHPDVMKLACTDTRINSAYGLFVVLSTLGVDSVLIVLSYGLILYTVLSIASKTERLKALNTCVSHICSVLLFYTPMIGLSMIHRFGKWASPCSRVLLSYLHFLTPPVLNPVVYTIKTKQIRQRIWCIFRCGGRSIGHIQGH
The gist of the method:
as §1

Assay [3] has as its target T3, UniProt Q8VGZ2.
T3 sequence (whole entry): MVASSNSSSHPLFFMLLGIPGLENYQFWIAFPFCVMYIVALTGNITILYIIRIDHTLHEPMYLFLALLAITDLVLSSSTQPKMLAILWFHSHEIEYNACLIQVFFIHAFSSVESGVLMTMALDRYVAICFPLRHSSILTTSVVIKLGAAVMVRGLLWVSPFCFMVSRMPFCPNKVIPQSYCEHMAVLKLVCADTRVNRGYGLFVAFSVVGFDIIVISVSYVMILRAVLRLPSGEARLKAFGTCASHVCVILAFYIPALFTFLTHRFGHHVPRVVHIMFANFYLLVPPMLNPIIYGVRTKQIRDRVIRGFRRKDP
The procedure, abridged: as §1

The target in assay [4] is T4, UniProt Q8VGZ7.
T4 sequence (whole entry): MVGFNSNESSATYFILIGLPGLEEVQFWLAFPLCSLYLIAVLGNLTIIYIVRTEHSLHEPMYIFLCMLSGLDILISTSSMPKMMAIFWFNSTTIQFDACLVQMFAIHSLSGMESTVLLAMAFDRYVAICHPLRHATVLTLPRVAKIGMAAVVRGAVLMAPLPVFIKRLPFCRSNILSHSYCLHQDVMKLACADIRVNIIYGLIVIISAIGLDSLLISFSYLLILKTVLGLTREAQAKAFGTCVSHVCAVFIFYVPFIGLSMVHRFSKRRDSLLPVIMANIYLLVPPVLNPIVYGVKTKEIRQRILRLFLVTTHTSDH
The gist of the method: as §1

In assay [5] the target is T5, UniProt Q8VH10.
T5 sequence (whole entry): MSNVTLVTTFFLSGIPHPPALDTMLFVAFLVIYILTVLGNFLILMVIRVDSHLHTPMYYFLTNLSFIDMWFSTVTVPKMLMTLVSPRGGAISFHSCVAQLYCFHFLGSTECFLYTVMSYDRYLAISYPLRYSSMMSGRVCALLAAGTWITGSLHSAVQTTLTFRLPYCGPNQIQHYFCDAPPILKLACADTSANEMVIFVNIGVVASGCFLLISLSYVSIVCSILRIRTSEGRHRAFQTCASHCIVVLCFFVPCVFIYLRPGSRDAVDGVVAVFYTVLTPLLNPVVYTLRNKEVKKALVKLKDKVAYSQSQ
The procedure, abridged:
as §1

For assay [6], the target named is T6, UniProt Q8VH16.
T6 sequence (whole entry): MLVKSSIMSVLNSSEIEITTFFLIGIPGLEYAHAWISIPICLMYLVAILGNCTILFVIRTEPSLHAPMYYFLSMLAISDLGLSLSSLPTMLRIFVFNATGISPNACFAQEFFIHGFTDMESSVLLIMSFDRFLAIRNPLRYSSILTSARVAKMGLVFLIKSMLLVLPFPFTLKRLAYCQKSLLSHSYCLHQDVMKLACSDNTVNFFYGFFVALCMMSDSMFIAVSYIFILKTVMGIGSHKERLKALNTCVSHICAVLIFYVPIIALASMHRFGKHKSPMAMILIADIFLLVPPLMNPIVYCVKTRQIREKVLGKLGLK
The gist of the method: as §1

Assay [7] has as its target T7, UniProt Q8VH18.
T7 sequence (whole entry): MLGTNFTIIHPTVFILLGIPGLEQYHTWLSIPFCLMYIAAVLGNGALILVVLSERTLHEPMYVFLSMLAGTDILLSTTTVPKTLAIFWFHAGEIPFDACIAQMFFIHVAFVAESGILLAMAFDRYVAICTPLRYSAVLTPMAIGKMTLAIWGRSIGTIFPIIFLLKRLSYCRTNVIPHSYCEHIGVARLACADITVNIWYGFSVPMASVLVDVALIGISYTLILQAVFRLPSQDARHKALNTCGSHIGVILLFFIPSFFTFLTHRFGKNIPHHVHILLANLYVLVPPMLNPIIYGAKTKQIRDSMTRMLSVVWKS
The gist of the method: as §1

Assay [8] addresses T8, UniProt Q8VH20.
T8 sequence (whole entry): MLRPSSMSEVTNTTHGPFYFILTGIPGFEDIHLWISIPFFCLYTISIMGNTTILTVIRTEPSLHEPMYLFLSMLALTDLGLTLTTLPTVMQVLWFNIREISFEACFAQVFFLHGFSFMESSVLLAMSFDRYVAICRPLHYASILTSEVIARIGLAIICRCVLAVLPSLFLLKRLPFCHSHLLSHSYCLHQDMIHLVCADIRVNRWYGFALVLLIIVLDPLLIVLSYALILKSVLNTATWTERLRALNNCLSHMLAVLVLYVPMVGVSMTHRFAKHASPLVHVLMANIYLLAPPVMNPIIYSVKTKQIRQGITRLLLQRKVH
The gist of the method: as §1

Assay [9] has as its target T9, UniProt Q8VH21.
T9 sequence (whole entry): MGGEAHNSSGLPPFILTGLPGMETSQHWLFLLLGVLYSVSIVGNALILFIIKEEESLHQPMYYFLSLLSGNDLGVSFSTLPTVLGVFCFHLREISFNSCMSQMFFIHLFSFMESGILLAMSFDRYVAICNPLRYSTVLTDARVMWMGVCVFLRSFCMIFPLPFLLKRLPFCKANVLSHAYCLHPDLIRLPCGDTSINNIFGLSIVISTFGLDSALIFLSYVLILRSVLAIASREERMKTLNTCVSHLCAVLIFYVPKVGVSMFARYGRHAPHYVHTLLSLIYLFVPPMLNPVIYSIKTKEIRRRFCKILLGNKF
The procedure, abridged: as §1

For assay [10], the target named is T10, UniProt Q924H8.
T10 sequence (whole entry): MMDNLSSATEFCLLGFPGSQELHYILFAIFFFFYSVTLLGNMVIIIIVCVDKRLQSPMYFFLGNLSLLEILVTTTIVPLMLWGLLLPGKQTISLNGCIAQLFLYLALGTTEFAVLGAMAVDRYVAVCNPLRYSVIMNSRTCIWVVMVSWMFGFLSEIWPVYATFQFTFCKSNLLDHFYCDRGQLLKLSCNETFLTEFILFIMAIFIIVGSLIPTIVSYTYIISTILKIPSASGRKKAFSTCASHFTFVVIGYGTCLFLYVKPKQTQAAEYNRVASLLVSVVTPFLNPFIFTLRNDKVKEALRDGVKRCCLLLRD
The procedure, abridged:
as §1

The target of assay [11] is T11, UniProt Q99NH4.
T11 sequence (whole entry): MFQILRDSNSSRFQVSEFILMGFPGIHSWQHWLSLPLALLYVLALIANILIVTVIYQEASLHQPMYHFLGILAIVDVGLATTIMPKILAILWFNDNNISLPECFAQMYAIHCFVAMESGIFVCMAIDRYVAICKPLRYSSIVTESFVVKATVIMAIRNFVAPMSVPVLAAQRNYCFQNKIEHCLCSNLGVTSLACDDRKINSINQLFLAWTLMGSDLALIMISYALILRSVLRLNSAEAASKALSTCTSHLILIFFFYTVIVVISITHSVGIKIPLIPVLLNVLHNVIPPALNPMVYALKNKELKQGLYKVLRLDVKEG
The gist of the method: as §1

Assay [12] addresses T12, UniProt Q9EPN9.
T12 sequence (whole entry): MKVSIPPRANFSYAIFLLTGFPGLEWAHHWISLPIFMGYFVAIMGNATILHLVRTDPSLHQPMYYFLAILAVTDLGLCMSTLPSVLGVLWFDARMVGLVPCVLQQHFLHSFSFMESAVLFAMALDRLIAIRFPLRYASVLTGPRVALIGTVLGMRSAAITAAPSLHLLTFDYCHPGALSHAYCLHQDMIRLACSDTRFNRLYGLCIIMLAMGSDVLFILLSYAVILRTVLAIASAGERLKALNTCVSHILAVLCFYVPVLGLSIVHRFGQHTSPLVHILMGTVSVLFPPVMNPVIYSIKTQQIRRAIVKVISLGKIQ
The gist of the method: as §1

The target of assay [13] is UniProt Q9R0K2. The gist of the method: as §1
Assay [14] concerns the target T13, UniProt Q9WU86.
T13 sequence (whole entry): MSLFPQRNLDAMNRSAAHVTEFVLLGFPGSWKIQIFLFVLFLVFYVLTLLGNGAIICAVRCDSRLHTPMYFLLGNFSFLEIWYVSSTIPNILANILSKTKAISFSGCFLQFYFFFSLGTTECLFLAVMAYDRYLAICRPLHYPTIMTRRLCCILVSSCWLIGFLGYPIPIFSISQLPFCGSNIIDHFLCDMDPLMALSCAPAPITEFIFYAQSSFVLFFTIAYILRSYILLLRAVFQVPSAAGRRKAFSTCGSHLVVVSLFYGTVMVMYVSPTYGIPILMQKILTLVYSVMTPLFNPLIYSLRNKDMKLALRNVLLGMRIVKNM
The gist of the method:
as §1

Assay [15] deals with T14, UniProt Q9WU94.
T14 sequence (whole entry): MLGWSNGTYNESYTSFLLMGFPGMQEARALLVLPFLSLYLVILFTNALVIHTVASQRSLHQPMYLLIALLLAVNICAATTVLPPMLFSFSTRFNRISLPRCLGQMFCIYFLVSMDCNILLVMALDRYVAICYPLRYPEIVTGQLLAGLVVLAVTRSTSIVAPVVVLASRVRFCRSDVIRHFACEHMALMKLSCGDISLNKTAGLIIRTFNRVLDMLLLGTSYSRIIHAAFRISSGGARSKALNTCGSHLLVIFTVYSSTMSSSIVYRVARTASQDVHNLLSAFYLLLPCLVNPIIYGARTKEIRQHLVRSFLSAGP
The procedure, abridged: as §1

For assay [16], the target named is T15, UniProt Q920P1.
T15 sequence (whole entry): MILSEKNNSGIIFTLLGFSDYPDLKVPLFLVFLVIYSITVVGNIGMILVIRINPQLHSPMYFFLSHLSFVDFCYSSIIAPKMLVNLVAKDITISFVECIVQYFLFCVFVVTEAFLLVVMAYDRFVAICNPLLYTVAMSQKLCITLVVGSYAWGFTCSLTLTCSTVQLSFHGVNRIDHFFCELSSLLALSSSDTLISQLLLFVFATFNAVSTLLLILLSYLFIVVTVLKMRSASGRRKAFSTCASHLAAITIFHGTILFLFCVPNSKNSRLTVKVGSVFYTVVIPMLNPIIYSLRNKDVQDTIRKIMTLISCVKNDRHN
The procedure, abridged:
as §1

Assay [17] addresses T16, UniProt Q920P2.
T16 sequence (whole entry): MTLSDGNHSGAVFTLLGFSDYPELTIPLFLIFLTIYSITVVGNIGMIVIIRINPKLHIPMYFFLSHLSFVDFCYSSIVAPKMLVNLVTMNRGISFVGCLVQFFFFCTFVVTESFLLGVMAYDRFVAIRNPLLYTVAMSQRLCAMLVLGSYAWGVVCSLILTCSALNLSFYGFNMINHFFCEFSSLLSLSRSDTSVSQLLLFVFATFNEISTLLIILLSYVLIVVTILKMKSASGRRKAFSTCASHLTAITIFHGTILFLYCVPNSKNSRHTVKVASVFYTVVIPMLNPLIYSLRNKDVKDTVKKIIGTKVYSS
The gist of the method: as §1
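Further: active if original authors judged signal statistically different from baseline.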

Sequence of UniProt Q9R0K2 (Q9R0K2 as listed by the source): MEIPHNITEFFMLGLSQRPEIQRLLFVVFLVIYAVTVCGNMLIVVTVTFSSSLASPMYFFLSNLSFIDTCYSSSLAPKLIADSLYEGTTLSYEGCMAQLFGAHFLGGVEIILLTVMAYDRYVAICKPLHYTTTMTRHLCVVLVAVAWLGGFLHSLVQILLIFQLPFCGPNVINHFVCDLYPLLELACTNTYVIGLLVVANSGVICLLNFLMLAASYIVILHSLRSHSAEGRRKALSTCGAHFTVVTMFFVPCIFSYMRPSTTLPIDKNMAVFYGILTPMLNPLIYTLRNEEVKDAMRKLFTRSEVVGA

With `CCCCCCCCCC(=O)[O-].[H+]`, the “odorant receptor agonist call” value in [1], in assay [3] and in assay [8] was “active” in each case. Further, the “odorant receptor agonist call” value in assay [2], in [4], in assay [5], in assay [6], in [7] and in assay [9] was “inactive” each time. The “odorant receptor agonist call” value in [10], in assay [11], in [12], in assay [13], in assay [14] and in assay [15] was “inactive” throughout.

For `COc1cc(C(=O)O)ccc1O`, the “odorant receptor agonist call” value in assay [1], in assay [3], in [4], in assay [5], in assay [6] and in assay [8] was “inactive” in each case. Moreover, the “odorant receptor agonist call” value in assay [9], in assay [16], in assay [17], in assay [10], in assay [12] and in assay [13] was “inactive” each time. Besides, the “odorant receptor agonist call” value in [14] is “inactive”. Moreover, the “odorant receptor agonist call” value in [2] was “active”.

`CC(=O)Oc1ccccc1`: the “odorant receptor agonist call” value in assay [1], in [2], in assay [3], in assay [4], in [6] and in [8] was “inactive” in each case. For the same molecule, the “odorant receptor agonist call” value in [9], in assay [10], in assay [12] and in assay [13] was “inactive” each time. Besides, the “odorant receptor agonist call” value in assay [5] and in assay [14] was “active” each time.
